Reference: ChEMBL document CHEMBL2413042, “Design, synthesis and evaluation of dialkyl 4-(benzo[d][1,3]dioxol-6-yl)-1,4-dihydro-2,6-dimethyl-1-substituted pyridine-3,5-dicarboxylates as potential anticonvulsants and their molecular properties prediction” (Eur J Med Chem, 2013)
Values after ≈ are worked out from the molar mass of the structure shown. Active and inactive are the calls of the source. No cut-off for these calls is given here.

What was measured:
Rattus norvegicus [1] = test: Anticonvulsant activity in Wistar albino rat assessed as protection against maximum electric shock-induced hind limb tonic extension administered 1 hr followed by maximum electric shock induction; format: functional, organism-based; details: Hindlimb
Method in brief: (§1)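 Male Wistar albino rats, six per group, were given test compound orally as a suspension in 0.5% sodium carboxymethylcellulose. Controls received vehicle; phenytoin 30 mg/kg was given orally. One hour after dosing, 150 mA was applied for 0.2 sec through corneal electrodes. Duration of hind limb tonic extension was recorded. Values are mean±SEM; ANOVA with Dunnett's test vs control.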

Rattus norvegicus [2] = test: Anticonvulsant activity in Wistar albino rat assessed as protection against maximum electric shock-induced hind limb tonic extension at 30 mg/kg administered 1 hr followed by maximum electric shock induction relative to control; format: functional, Hindlimb
Method in brief: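 Male Wistar albino rats, six per group, dosed orally as a suspension in 0.5% sodium carboxymethylcellulose, with a vehicle control group. One hour later, 150 mA for 0.2 sec was applied through corneal electrodes. Duration of hind limb tonic extension was recorded, and abolition or reduction of extension was scored against control. Mean±SEM; one-way ANOVA with Dunnett's test.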

Rattus norvegicus [3] = test: Anticonvulsant activity in Wistar albino rat assessed as time of onset of subcutaneous pentylenetetrazole-induced clonic convulsion at 30 mg/kg administered 1 hr prior to pentylenetetrazole challenge measured for 300 secs (reference value: 83 +/- 4 secs); format: functional
Rattus norvegicus [4] = test: Anticonvulsant activity in Wistar albino rat assessed as protection against subcutaneous pentylenetetrazole-induced mortality at 30 mg/kg administered 1 hr prior to pentylenetetrazole challenge measured for 300 secs relative to control; format: functional
[5] = system: Radical scavenging activity; test: Antioxidant activity assessed as DPPH free radical scavenging activity under dark condition after 30 mins; format: functional
Method in brief: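 Test compound in ethanol (10, 50, 100, 250, 500 μg/ml solutions) was added to 0.004% DPPH in methanol. The mixture was kept in the dark for 30 min and absorbance was read at 517 nm. Percent radical inhibition was calculated, with ascorbic acid as reference, and IC50 was derived.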

Rattus norvegicus [6] = test: Anticonvulsant activity in Wistar albino rat assessed as protection against maximum electric shock-induced hind limb tonic extension at 50 mg/kg, po administered 1 hr followed by maximum electric shock induction relative to control; format: functional, Hindlimb; method in brief: as §1
Rattus norvegicus [7] = test: Anticonvulsant activity in Wistar albino rat assessed as protection against subcutaneous pentylenetetrazole-induced mortality at 50 mg/kg, po administered 1 hr prior to pentylenetetrazole challenge measured for 300 secs relative to control; format: functional
Method in brief: (§2)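 Male Wistar albino rats, six per group. Test agents were given orally as suspensions in 0.5% sodium carboxymethylcellulose; the reference was given i.p.; the vehicle group served as control. Pentylenetetrazole 80 mg/kg was given s.c. 1 h later. Onset of clonic convulsions and protection against mortality were recorded, with a 300 sec maximum latency. Mean±SEM; one-way ANOVA with Dunnett's test.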

Rattus norvegicus [8] = test: Anticonvulsant activity in Wistar albino rat assessed as time of onset of subcutaneous pentylenetetrazole-induced clonic convulsion at 50 mg/kg, po administered 1 hr prior to pentylenetetrazole challenge measured for 300 secs (reference value: 83 +/- 4 secs); format: functional
Mus musculus = test: Antinociceptive activity in Swiss albino mouse assessed as reduction of capsaicin-induced flinching at 10 mg/kg, po administered 1 hr followed by capsaicin challenge; format: functional; parameters: scale not given: the % may be the effect or the level left
Method in brief: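 Male Swiss mice (18-22 g), six per group, were dosed by oral gavage with compound in 0.5% sodium carboxymethylcellulose. One hour later, capsaicin (1 nmol/paw, 20 μl) was injected intraplantar into the right hind paw. Flinches of the injected paw were counted for 5 min. Values are mean±SEM; ANOVA with Dunnett's test vs vehicle control.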

Rattus norvegicus [9] = test: Anticonvulsant activity in po dosed Wistar albino rat assessed as protection against subcutaneous pentylenetetrazole-induced mortality administered 1 hr prior to pentylenetetrazole challenge measured for 300 secs; format: functional, organism-based
Rattus norvegicus [10] = test: Anticonvulsant activity in Wistar albino rat assessed as protection against subcutaneous pentylenetetrazole-induced mortality at 100 mg/kg, po administered 1 hr prior to pentylenetetrazole challenge measured for 300 secs relative to control; format: functional; method in brief: as §2
Rattus norvegicus [11] = test: Anticonvulsant activity in po dosed Wistar albino rat assessed as inhibition of subcutaneous pentylenetetrazole-induced seizure administered 1 hr prior to pentylenetetrazole challenge measured for 300 secs; format: functional, organism-based
Rattus norvegicus [12] = test: Anticonvulsant activity in Wistar albino rat assessed as time of onset of subcutaneous pentylenetetrazole-induced clonic convulsion at 25 mg/kg, po administered 1 hr prior to pentylenetetrazole challenge measured for 300 secs (reference value: 83 +/- 3.8 secs); format: functional
Rattus norvegicus [13] = test: Anticonvulsant activity in Wistar albino rat assessed as protection against maximum electric shock-induced hind limb tonic extension at 100 mg/kg, po administered 1 hr followed by maximum electric shock induction relative to control; format: functional, Hindlimb; method in brief: as §1
Rattus norvegicus [14] = test: Anticonvulsant activity in Wistar albino rat assessed as protection against subcutaneous pentylenetetrazole-induced mortality at 25 mg/kg, po administered 1 hr prior to pentylenetetrazole challenge measured for 300 secs relative to control; format: functional; method in brief: as §2
Rattus norvegicus [15] = test: Anticonvulsant activity in Wistar albino rat assessed as protection against maximum electric shock-induced hind limb tonic extension at 25 mg/kg, po administered 1 hr followed by maximum electric shock induction relative to control; format: functional, Hindlimb; method in brief: as §1
Rattus norvegicus [16] = test: Anticonvulsant activity in po dosed Wistar albino rat assessed as protection against maximum electric shock-induced hind limb tonic extension administered 1 hr followed by maximum electric shock induction; format: functional, organism-based; details: Hindlimb; method in brief: as §1
Rattus norvegicus [17] = test: Anticonvulsant activity in Wistar albino rat assessed as time of onset of subcutaneous pentylenetetrazole-induced clonic convulsion at 100 mg/kg, po administered 1 hr prior to pentylenetetrazole challenge measured for 300 secs (reference value: 83 +/- 3.8 secs); format: functional
Rattus norvegicus [18] = test: Anticonvulsant activity in Wistar albino rat assessed as time of onset of subcutaneous pentylenetetrazole-induced clonic convulsion at 5 mg/kg, ip administered 1 hr prior to pentylenetetrazole challenge measured for 300 secs (reference value: 83 +/- 4 secs); format: functional; method in brief: as §2
Rattus norvegicus [19] = test: Anticonvulsant activity in Wistar albino rat assessed as protection against maximum electric shock-induced hind limb tonic extension at 30 mg/kg, po administered 1 hr followed by maximum electric shock induction relative to control; format: functional, Hindlimb; method in brief: as §1

Row | Structure (SMILES) | IC50 [5] | Activity (Rattus norvegicus [6]) | Activity (Rattus norvegicus [7]) | Time (Rattus norvegicus [8]) | other results
1 | COC(=O)C1=C(C)NC(C)=C(C(=O)OC(C)C)C1c1cccc2nonc12 (stereo not given) |  |  |  |  | Activity (Rattus norvegicus [1]): Active
2 | COC(=O)C1=C(C)NC(C)=C(C(=O)OC)C1c1ccccc1[N+](=O)[O-] [NIFEDIPINE] |  |  |  |  | Activity (Rattus norvegicus [2]): 66.6%; Time (Rattus norvegicus [3]): 215 s; Activity (Rattus norvegicus [4]): 33.3%
3 | CCOC(=O)C1=C(C)N(c2ccccc2)C(C)=C(C(=O)OC)C1c1ccc2c(c1)OCO2 (stereo not given) | 740 µg/mL (≈ 1700 µM) | 41.2% | 0% | 221 s | 
4 | CCOC(=O)C1=C(C)N(c2ccccc2)C(C)=C(C(=O)OCC)C1c1ccc2c(c1)OCO2 | 443 µg/mL (≈ 986 µM) | 46% | 66.6% | 275 s | 
5 | CCOC(=O)C1=C(C)NC(C)=C(C(=O)OC)C1c1ccc2c(c1)OCO2 (stereo not given) | 467 µg/mL (≈ 1300 µM) | 28.5% | 33.3% | 233 s | 
6 | COC(=O)C1=C(C)N(c2ccccc2[N+](=O)[O-])C(C)=C(C(=O)OC)C1c1ccc2c(c1)OCO2 | 2354 µg/mL (≈ 5050 µM) | 33.3% | 0% | 174 s | 
7 | COC(=O)C1=C(C)NC(C)=C(C(=O)OC)C1c1ccc2c(c1)OCO2 | 604 µg/mL (≈ 1750 µM) | 27% | 0% | 200 s | Activity (Mus musculus): 21%
8 | CCOC(=O)C1=C(C)N(c2ccc([N+](=O)[O-])cc2)C(C)=C(C(=O)OC)C1c1ccc2c(c1)OCO2 (stereo not given) | 854 µg/mL (≈ 1780 µM) | 31.7% | 33.3% | 225 s | Activity (Mus musculus): 4%
9 | O=C1O[C@H]([C@@H](O)CO)C(O)=C1O [ASCORBIC ACID] | 32 µg/mL (≈ 182 µM) |  |  |  | 
10 | CCOC(=O)C1=C(C)N(c2ccc([N+](=O)[O-])cc2)C(C)=C(C(=O)OCC)C1c1ccc2c(c1)OCO2 | 597 µg/mL (≈ 1210 µM) | 46% | 66.6% | 237 s | 
11 | CCOC(=O)C1=C(C)N(c2cccc([N+](=O)[O-])c2)C(C)=C(C(=O)OC)C1c1ccc2c(c1)OCO2 (stereo not given) | 386 µg/mL (≈ 803 µM) | 28.5% | 0% | 136 s | 
12 | COC(=O)C1=C(C)N(c2cccc([N+](=O)[O-])c2)C(C)=C(C(=O)OC)C1c1ccc2c(c1)OCO2 | 521 µg/mL (≈ 1120 µM) | 11.1% | 0% | 138 s | 
13 | CCOC(=O)C1=C(C)N(c2ccccc2[N+](=O)[O-])C(C)=C(C(=O)OCC)C1c1ccc2c(c1)OCO2 | 874 µg/mL (≈ 1770 µM) | 60.3% | 66.6% | 293 s | 
14 | CCOC(=O)C1=C(C)NC(C)=C(C(=O)OCC)C1c1ccc2c(c1)OCO2 | 375 µg/mL (≈ 1000 µM) | 59% | 100% | >300 s | Activity (Rattus norvegicus [9]): Dose-dependent effect; Activity (Rattus norvegicus [10]): 0%; inhibition (Rattus norvegicus [11]): Dose-dependent effect; Time (Rattus norvegicus [12]): 194 s; Activity (Mus musculus): 8%; Activity (Rattus norvegicus [13]): 72%; Activity (Rattus norvegicus [14]): 100%; Activity (Rattus norvegicus [15]): 41.6%; Activity (Rattus norvegicus [16]): Dose-dependent effect; Time (Rattus norvegicus [17]): >300 s
15 | CN1C(=O)CN=C(c2ccccc2)c2cc(Cl)ccc21 [DIAZEPAM] |  |  |  |  | Time (Rattus norvegicus [18]): 262 s
16 | CCOC(=O)C1=C(C)N(c2cccc([N+](=O)[O-])c2)C(C)=C(C(=O)OCC)C1c1ccc2c(c1)OCO2 | 363 µg/mL (≈ 734 µM) | 49.2% | 33.3% | 250 s | 
17 | O=C1NC(=O)C(c2ccccc2)(c2ccccc2)N1 [PHENYTOIN] |  |  |  |  | Activity (Rattus norvegicus [19]): 69.8%
18 | COC(=O)C1=C(C)N(c2ccc([N+](=O)[O-])cc2)C(C)=C(C(=O)OC)C1c1ccc2c(c1)OCO2 | 1289 µg/mL (≈ 2760 µM) | 7.9% | 0% | 93 s | 
19 | COC(=O)C1=C(C)N(c2ccccc2)C(C)=C(C(=O)OC)C1c1ccc2c(c1)OCO2 | 542 µg/mL (≈ 1290 µM) | 41.2% | 0% | 200 s | Activity (Mus musculus): 0%
20 | CCOC(=O)C1=C(C)N(c2ccccc2[N+](=O)[O-])C(C)=C(C(=O)OC)C1c1ccc2c(c1)OCO2 (stereo not given) | 933 µg/mL (≈ 1940 µM) | 44.5% | 33.3% | 251 s | 
